Holding throughout (assay type): functional
The species entered for test [1] is Mus musculus. Briefly: Evaluated for effect against passive hemagglutinination in female BALB/c mice immunized with 10 ug of DNP-As and 2 mg of Al(OH3) after day 21; PHA(log2). In short, it runs like this:
(§1)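 Female BALB/c mice were given 10 μg DNP-As and 2 mg Al(OH)3 on day 0, then 100 (mg/kg)/day po in 2% NaHCO3 for 5 days after immunization. Pooled sera from five mice (days 10, 21, 30) were serially diluted and mixed with sheep red cells coupled to DNP-As via glutaraldehyde, then held 2 h at 37 °C. Titer is the greatest dilution with complete agglutination, expressed as n of 2^n.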

For test [2], the species on record is Mus musculus. Description: Evaluated for effect against passive hemagglutinination in female BALB/c mice immunized with 10 ug of DNP-As and 2 mg of Al(OH3) after day 30; PHA(log2). The method, boiled down: as §1
Test [3] is filed under the species Mus musculus. Briefly: Evaluated for effect against passive cutaneous anaphylaxis in female BALB/c mice immunized with 10 ug of DNP-As and 2 mg of Al(OH3) after day 10; PCA (log2). In short, it runs like this: (§2)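 Female BALB/c mice received 10 μg DNP-As and 2 mg Al(OH)3 on day 0, then 100 (mg/kg)/day po in 2% NaHCO3 for 5 days after immunization. Sera were taken on days 10, 21 and 30 and pooled from five mice. PCA was done in normal male Wistar rats: serum id in duplicate, then 1 mg DNP-As with 5 mg Evans blue iv; titer is the greatest dilution with a reaction >5 mm.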

The species entered for test [4] is Mus musculus. Briefly: Evaluated for effect against passive cutaneous anaphylaxis in female BALB/c mice immunized with 10 ug of DNP-As and 2 mg of Al(OH3) after day 21; PCA (log2). In short, it runs like this:
as §2

The species named for test [5] is Mus musculus. Briefly: Evaluated for effect against passive cutaneous anaphylaxis in female BALB/c mice immunized with 10 ug of DNP-As and 2 mg of Al(OH3) after day 30; PCA (log2). In short, it runs like this:
as §2

The species entered for test [6] is Mus musculus. Briefly: Evaluated for effect against passive hemagglutinination in female BALB/c mice immunized with 10 ug of DNP-As and 2 mg of Al(OH3) after day 10; PHA(log2). The method, boiled down:
as §1

The species entered for test [7] is Rattus norvegicus. Briefly: Evaluated for effect against passive cutaneous anaphylaxis in rats immunized with DNP-As and B. pertussis; PCA (log2). The method, boiled down: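 Rats were immunized with 1 mg DNP-As and 10^10 B. pertussis on day 0 and boosted with 0.5 mg DNP-As on day 5. Drug was given at 100 (mg/kg)/day ip for 5 days from day 0, and serum was taken on day 8. PCA was read in male Wistar rats after id serum, with iv DNP-As and Evans blue. Titer is the greatest dilution with a spot >5 mm; means ± SE of eight rats.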

Test [8] is filed under the species Rattus norvegicus. Briefly: Evaluated for effect against passive hemagglutinination in rats immunized with DNP-As and B. pertussis; PHA(log2). In short, it runs like this: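 Rats were immunized day 0 with 1 mg DNP-As plus 10¹⁰ killed B. pertussis, boosted day 5 with 0.5 mg DNP-As alone, and titers read on day 8. Dosing was 100 (mg/kg)/day ip for 5 days from day 0. Serum dilutions were incubated with DNP-As-coupled sheep erythrocytes for 2 h at 37 °C; complete agglutination endpoint as 2^n; means ± SE, eight rats.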

For test [9], the species on record is Mus musculus. Briefly: Evaluated for effect against passive cutaneous anaphylaxis (PCA) in female BALB/c mice immunized with 10 ug of DNP-As and 2 mg of Al(OH3) after day 10; PCA (log2). In short, it runs like this:
as §2

For test [10], the species on record is Mus musculus. Briefly: Evaluated for effect against passive cutaneous anaphylaxis (PCA) in female BALB/c mice immunized with 10 ug of DNP-As and 2 mg of Al(OH3) after day 21; PCA (log2). The method, boiled down:
as §2

The species entered for test [11] is Mus musculus. Briefly: Evaluated for effect against passive cutaneous anaphylaxis (PCA) in female BALB/c mice immunized with 10 ug of DNP-As and 2 mg of Al(OH3) after day 30; PCA (log2). In short, it runs like this: as §2
Test [12] is filed under the species Mus musculus. Briefly: Evaluated for effect against passive hemagglutinination (PHA) in female BALB/c mice immunized with 10 ug of DNP-As and 2 mg of Al(OH3) after day 21; PHA(log2). The method, boiled down:
as §1

For test [13], the species on record is Mus musculus. Description: Evaluated for effect against passive hemagglutinination (PHA) in female BALB/c mice immunized with 10 ug of DNP-As and 2 mg of Al(OH3) after day 30; PHA(log2). The method, boiled down: as §1
For test [14], the species on record is Mus musculus. Briefly: Evaluated for effect against passive hemagglutinination (PHA) in female BALB/c mice immunized with 10 ug of DNP-As and 2 mg of Al(OH3) after day 10; PHA(log2). In short, it runs like this:
as §1

Test [15] is filed under the species Rattus norvegicus. Description: Evaluated for effect against passive cutaneous anaphylaxis in female wistar rats; PCA (log2). In short, it runs like this:
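Female Wistar rats (190–210 g) were immunized with 1 mg DNP-As plus 10^10 killed B. pertussis on day 0 and boosted with 0.5 mg DNP-As on day 5; serum was taken on day 8. Drug was given at 100 (mg/kg)/day po in 2% NaHCO3 for 5 days from day 0. Serum was then tested by PCA in normal male rats (Evans blue readout, >5 mm cutoff). Values are means ± SE, n=8.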

Test [16] is filed under the species Rattus norvegicus. Description: Evaluated for effect against passive hemagglutinination in female wistar rats; PHA(log2). The method, boiled down:
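Female Wistar rats were immunized with 1 mg DNP-As plus 10¹⁰ killed B. pertussis on day 0, boosted on day 5 with 0.5 mg DNP-As, and sera taken on day 8. Compound in 2% NaHCO₃ was given at 100 (mg/kg)/day po for 5 days from day 0. Hemagglutination used DNP-As-coupled sheep RBC, 2 h at 37 °C; titer is the highest complete-agglutination dilution (log2); mean ± SE, eight rats.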

This is an account of results in ChEMBL document CHEMBL1121993, “A specific inhibitor of IgE-antibody formation: n-pentyl beta-D-fructopyranoside” (1982).

Bounds are passed on as bounds.

Turning to `OC[C@@]1(OCc2ccccc2)OC[C@@H](O)[C@H](O)[C@@H]1O`, the PHA was 5 in test [1], 6 in test [2], 6 in test [6] and 9 in test [8]. Moreover, the PCA in test [3] was determined as 8.6; in [4], 9; in test [5], 8.4; in test [7], 7.
As for `CCO[C@]1(CO)OC[C@@H](O)[C@H](O)[C@@H]1O`, the PCA was determined as 7.9 in test [9]; 8.3 in test [10]; 7.8 in [11]; 6.7 in test [15]; 7.1 in [7]. Also, the PHA came out at 5 in [12]; 6 in test [13]; 5 in test [14]; 8.5 in test [16]; 7.9 in [8].
For `CCO[C@@]1(CO)O[C@H](CO)[C@@H](O)[C@@H]1O`, in test [7], the PCA came to 6.5.
On the same count and under the same terms, for `CCCCO[C@@]1(CO)O[C@H](CO)[C@@H](O)[C@@H]1O` the value was 6.7; for `CCCO[C@@]1(CO)O[C@H](CO)[C@@H](O)[C@@H]1O`, 7.3; for `CCO[C@]1(CO)O[C@H](CO)[C@@H](O)[C@@H]1O`, 6.1.
Take `O=P1(N(CCCl)CCCl)NCCCO1` (centres undefined) [CYCLOPHOSPHAMIDE ANHYDROUS]: the PCA in test [7] is on record as below 2. For the same compound, the PHA in test [8] was 1.3.
